Source: PubChem (several laboratories)
MPTP block: inhibitors of mitochondrial permeability transition pore; hit rate 1.4% among 360,000; inhibition, % at 10 µM; isolated mouse mitochondria, Ca2+ swelling absorbance, 30 min;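 active = inhibition of 50% or more, scaled per plate between neutral and stimulator controls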;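 note: 0% = DMSO wells given calcium and 100% = 1 mM EGTA wells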
CHOP inhibitor: CHOP inhibition in unfolded protein response. CHO-K1 CHOP-promoter luciferase, tunicamycin-induced, 15-18 h. inhibition, % at 10 µM. hit rate 3.8% among 220,000. AID 2732;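 active = compounds that reduced the stress-induced luciferase reporter signal by more than about 70% of percent inhibition, limit read from the data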;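 note: 0% = tunicamycin plus vehicle and 100% = wells without tunicamycin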
WT yeast gro inh: growth inhibition of WT yeast, mitochondrial fusion screen; hit rate 2.1% among 190,000; mitochondrial fusion phenotypic screen, WT strain; inhibition, % at 10 µM; in the data active = inhibition above about 58%; tested in S. cerevisiae
EBV gp42 block: EBV gp42 inhibition; Q1HVG2; inhibition, % (tested at 21.74 µM); AID 1085; Fluorescence polarization binding assay, mP read-out; hit rate 0.42% among 220,000; in the data active = inhibition above about 50%
Target sequence (Q1HVG2 whole entry, looked up): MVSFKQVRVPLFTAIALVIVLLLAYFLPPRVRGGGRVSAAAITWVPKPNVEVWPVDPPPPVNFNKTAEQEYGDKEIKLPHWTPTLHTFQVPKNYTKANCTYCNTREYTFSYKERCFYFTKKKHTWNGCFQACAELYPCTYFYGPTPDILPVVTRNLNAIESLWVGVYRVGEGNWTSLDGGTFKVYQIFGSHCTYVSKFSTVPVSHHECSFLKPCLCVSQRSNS
NR3A LBD binder: NR3A (human) ligand-binding domain modulation; Tm shift relative to glycine control, % at 25 µM; AID 1259313; hit rate 2.5% among 340,000; NR3A LBD differential scanning fluorimetry, Tm shift; 0% = protein alone, 100% = glycine-bound protein;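 active = melting temperature shift of at least 10% of the positive control shift, at one fixed dose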
TbMetRS inhib: blocks T. brucei methionyl-tRNA synthetase activity; purified T. brucei MetRS, ATP depletion, Kinase-Glo luminescence; inhibition, % at 11.9 µM; hit rate 0.4% among 360,000;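 active = inhibition above a per-plate cutoff of the control wells' mean inhibition plus 3 SD, cut at about 5.5% in these data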;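 note: 0% = DMSO wells median and 100% = median of wells with control inhibitor compound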
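Dosing: 11.9 µM single point; system: parasite MetRS enzyme; technique: luminescence of leftover ATP; times: 15 min enzyme-compound preincubation, 2 h reaction, 10 min detection, 25 °C; replicates: each compound tested once; read-out basis: percent inhibition relative to median high and low control wells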
An asterisk follows results filed as active; x = no result given. Rows were chosen to be rich in hits. Some 6.4% of all compounds tested hit in one or more screens of this group.

SMILES	MPTP block	CHOP inhibitor	WT yeast gro inh	EBV gp42 block	NR3A LBD binder	TbMetRS inhib
O=C(CN1CCN(C(=O)c2ccccc2Cl)CC1)Nc1cccc(S(=O)(=O)N2CCCC2)c1	-2	x	x	x	-1	0
O=C(COC(=O)c1ccc(O)cc1O)c1ccc(Cl)cc1	0	x	x	x	-2	0
CN1CCN(S(=O)(=O)c2ccc(NC(=O)Nc3cccc(Cl)c3)cc2)CC1	17	32	-5	2	14*	1
CC(=O)Nc1ccc(NC(=O)CSc2nnc(NC(=O)c3cccc(F)c3)s2)cc1	1	x	x	x	31*	0
Nc1[nH]n2c(=O)cc(-c3ccccc3)nc2c1N=Nc1ccccc1	4	-16	20	5	16*	-1
O=[N+]([O-])c1cc(Cc2ccccc2)cc(C=Nc2ccc(N3CCOCC3)cc2)c1O	15	17	14	1	-20	0
Cn1ncc2c(Nc3ccc(Cl)cc3)ncnc21	1	x	x	x	0	0
CCN(CC)CCOC(=O)c1ccc(N)cc1	0	-2	x	x	1	-1
CC1CC2=C(NC(=S)NC2c2ccccc2F)/C(=C/c2ccccc2F)C1 (stereo not given)	-2	33	80*	5	-1	-2
Cc1ccc(N2CC(C(=O)NCc3cccs3)CC2=O)cc1C (stereo not given)	0	2	-5	-7	0	-1
O=C1OC(c2ccccc2)=N/C1=C\C=C\c1ccco1	-3	60	-2	-20	20*	0
Cc1cc(NC(=O)CCC(=O)N(Cc2ccco2)C(C)(C)C(=O)NC2CCCCC2)no1	-1	13	6	-5	4	-2
CC(C)(C)NC(=O)C1(C)CCC(=O)N1C1CC1 (stereo not given)	1	x	x	x	x	-1
CCCOC(=O)c1ccc(NC(=O)COC(=O)C2CCN(c3ccc(C(F)(F)F)cn3)CC2)cc1	1	x	x	x	21*	0
Cc1ccccc1N/N=C/c1ccc(C#N)cc1	12	15	-8	-1	18*	0
O=C(Cn1c(=O)c2cccn2c2ccc(F)cc21)NCCCN1CCN(c2ccccc2F)CC1	0	x	x	x	13*	-1
C=CCn1c(SCC(=O)Nc2nc(C)cs2)nnc1C(C)NC(=O)c1ccccc1Cl (stereo not given)	2	-1	-14	-1	-2	-1
Cn1c(SCC(=O)Nc2nccs2)nnc1-c1ccc(S(=O)(=O)N2CCCC2)cc1	2	-30	0	-125	1	0
COc1ccc2cc(CN(CC3CCCO3)S(=O)(=O)c3ccccc3Cl)c(=O)[nH]c2c1 (stereo not given)	0	23	-11	-15	1	0
Cn1c(N/N=C2\CCCc3ccccc32)nc2c1c(=O)n(Cc1ccc(F)cc1)c(=O)n2C	1	83*	7	-1	-6	-1
N#CC(=C(O)CN1CCN(c2ccccc2F)CC1)c1nc(-c2ccc(Cl)cc2)cs1	34	x	x	x	90*	0
COC(=O)c1cc(Cl)c(NC(=O)C(C)C)cc1OC	0	-11	5	-4	0	-1
Cc1cc(=O)oc2cc(OCC(=O)Nc3cccc(S(=O)(=O)N(C)C)c3)ccc12	3	21	12	-8	0	-1
O=c1cc(N2CCCCC2)c(-c2ccccc2)nn1Cc1ccc(F)cc1	0	81*	83*	-3	-1	2
CCC1C(=O)N=C(SCC(=O)Nc2ccccc2)NC1=O (stereo not given)	-2	46	2	-6	1	-1
SMILES	MPTP block	CHOP inhibitor	WT yeast gro inh	EBV gp42 block	NR3A LBD binder	TbMetRS inhib
Cc1ccc(C(=O)Nc2nnc(S(=O)(=O)N3CCOCC3)s2)cc1	0	x	x	x	-20	0
CC1CCc2nc(NC(=O)c3ccco3)sc2C1 (stereo not given)	-2	71*	52	-7	-1	-2
CCc1ccccc1N1CC23C=CC(O2)C(C(=O)OC)C3C1=O (stereo not given)	-2	2	17	-1	2	0
COc1ccccc1NC(=S)N(Cc1ccc(C)cc1)Cc1cccnc1	14	10	74*	-5	-2	0
CC(C)C(c1nnnn1C(C)(C)C)N1CCN(c2cccc(Cl)c2)CC1 (stereo not given)	2	-13	75*	-8	0	-1
O=C(O)c1cccc(-n2c(/C=C/c3cccc([N+](=O)[O-])c3)nc3ccccc3c2=O)c1	1	x	x	x	-1	-1
CCOC(=O)CN1C(=O)S/C(=C/C=C/c2ccc(N(C)C)cc2)C1=O	3	3	12	-56	0	0
CSCCC(Nc1ccc(S(=O)(=O)N2CCOCC2)cc1[N+](=O)[O-])C(=O)OCC(=O)NCC(C)C (stereo not given)	5	16	-7	-11	-7	0
COCCN(C(=O)Cc1cccs1)C(C(=O)NCc1ccc(OC)cc1)c1ccc(C(C)C)cc1 (stereo not given)	1	94*	61*	6	9	-1
CCCCOC(=O)NC(NCC(O)c1ccccc1)(C(F)(F)F)C(F)(F)F (stereo not given)	1	81*	21	-2	1	0
Cc1ccc2nc(-c3ccc(NS(C)(=O)=O)cc3)cc(-c3ccccc3)c2c1	2	78*	3	0	7	0
O=C(CCC(=O)Nc1ccccc1Cl)NNC(=S)Nc1ccccc1C(F)(F)F	0	x	x	x	3	0
O=C(NN1C(=O)C2C3CCC(O3)C2C1=O)c1ccc(Cl)cc1 (stereo not given)	-6	8	-14	-3	-2	0
S=c1[nH]nc(-c2ccncc2)n1/N=C/c1cn(-c2ccccc2)nc1-c1ccc(Cl)cc1	2	91*	x	-7	1	0
Cc1nn(-c2ccccc2)c(C)c1/C=N/NC(=O)CSc1nnc(SCc2cccc3ccccc23)s1	4	38	6	-17	16*	0
COCCCNC(=O)c1ccc2c(=O)n(Cc3ccc4c(c3)OCO4)c(=S)[nH]c2c1	6	54	-27	-12	12*	0
COc1cccc(-c2nc(-c3ccc(C(=O)O)cc3)no2)c1	1	x	x	x	-1	0
Cc1cccc(C(=O)NC2CCN(S(=O)(=O)c3ccccc3F)CC2)c1	-2	x	x	x	1	0
Cc1nc(SCC(=O)NC2CCS(=O)(=O)C2)c2c(C)c(C)sc2n1 (stereo not given)	-2	x	x	x	-1	0
O=C(O)CCCN1C(=O)/C(=C/c2cn(-c3ccccc3)nc2-c2cccs2)SC1=S	21	85*	7	-226	3	0
COc1ccc(CC(=O)N2CCOCC2)cc1OC	0	10	87*	3	0	-2
Cc1ccc2nc(SCC(=O)c3ccc4c(c3)NC(=O)CO4)[nH]c2c1	0	10	-2	4	-1	5
Cc1ccc(C(=O)NC(C)(COc2nonc2C)COc2nonc2C)cc1	1	19	-5	-8	6	-1
COc1ccc2cc3cc(C(=O)NCCN4CCc5ccccc5C4)sc3nc2c1	0	33	58*	-4	-10	-1
CCOC(=O)C1Oc2ccccc2C(c2ccc(F)cc2)=C1C(=O)OC (stereo not given)	-2	x	x	x	-2	-1
CCCc1c(-c2ccc(Cl)cc2)ncn1CCc1ccccc1OC	1	x	x	x	x	-1
CCC(=O)OCCNc1cc(Sc2nc3ccccc3s2)c2nonc2c1[N+](=O)[O-]	5	113*	95*	33	-21	-1
